{
  "source": "ChEMBL document CHEMBL3861960",
  "about": "“Leoligin, the Major Lignan from Edelweiss (Leontopodium nivale subsp. alpinum), Promotes Cholesterol Efflux from THP-1 Macrophages” (J Nat Prod, 2016)",
  "key": {"THP-1 [1]": {"test_system": "THP-1", "test": "Effect on CELSR3 protein expression in human THP1 cells at 10 uM after 24 hrs by proteome analysis relative to control", "type": "functional", "summary_of_the_method": "(§1)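 PMA-differentiated THP-1 macrophages given 10 μM compound or DMSO for 24 h, then lysed in TRIzol. Proteins reduced with DTT, alkylated with iodoacetamide, digested with trypsin (1:50 w/w) for 16 h at 30 °C. Biological replicates pooled, analysed by LC-MS/MS on an Orbitrap Velos Pro with a 4 h gradient, FDR ≤0.05. Only unique peptides used; log2 peptide ratios averaged per protein and tested by one-sample t test versus vehicle.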"}, "[2]": {"test": "Upregulation of ABCG1 mRNA expression in human THP1 cells at 10 uM after 24 hrs by qPCR method relative to control", "type": "functional, cell-based", "conditions": "THP-1", "summary_of_the_method": "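THP-1 macrophages treated for 24 h with 10 μM compound, 10 μM pioglitazone or DMSO. Total RNA extracted and converted to cDNA; ABCA1 or ABCG1 measured by SYBR Green qPCR and expressed relative to 18S. Mean ± SD of four independent experiments; one-way ANOVA with Bonferroni test against DMSO.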"}, "THP-1 [3]": {"test_system": "THP-1", "test": "Effect on MAGEBS protein expression in human THP1 cells at 10 uM after 24 hrs by proteome analysis relative to control", "type": "functional", "summary_of_the_method": "as §1"}, "THP-1 [4]": {"test_system": "THP-1", "test": "Effect on DNHD1 protein expression in human THP1 cells at 10 uM after 24 hrs by proteome analysis relative to control", "type": "functional", "summary_of_the_method": "as §1"}, "THP-1 [5]": {"test_system": "THP-1", "test": "Effect on HIST2H2AC protein expression in human THP1 cells at 10 uM after 24 hrs by proteome analysis relative to control", "type": "functional", "summary_of_the_method": "as §1"}, "THP-1 [6]": {"test_system": "THP-1", "test": "Effect on EVI2B protein expression in human THP1 cells at 10 uM after 24 hrs by proteome analysis relative to control", "type": "functional", "summary_of_the_method": "as §1"}, "THP-1 [7]": {"test_system": "THP-1", "test": "Effect on of ABCA1 protein expression in human THP1 cells at 10 uM after 24 hrs by proteome analysis relative to control", "type": "functional"}, "THP-1 [8]": {"test_system": "THP-1", "test": "Effect on CUL7 protein expression in human THP1 cells at 10 uM after 24 hrs by proteome analysis relative to control", "type": "functional", "summary_of_the_method": "as §1"}, "[9]": {"test": "Upregulation of ABCG1 protein expression in human THP1 cells at 10 uM after 24 hrs by Western blot method", "type": "functional, cell-based", "conditions": "THP-1", "summary_of_the_method": "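PMA-differentiated THP-1 macrophages (200 nM PMA, 72 h) exposed to 10 μM agent or DMSO vehicle for 24 h. Lysis in NP40 buffer with protease inhibitors, then Bradford protein assay. 20 μg protein run on SDS-PAGE, blotted to PVDF and probed with anti-ABCG1, β-actin as reference. ECL band densitometry from four independent experiments.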"}, "THP-1 [10]": {"test_system": "THP-1", "test": "Induction of 1% human plasma-mediated cholesterol efflux from [3H]-cholesterol labeled human THP1 cells at 10 uM preincubated for 24 hrs followed by 1% human plasma addition measured after 6 hrs by scintillation counting method", "type": "functional", "summary_of_the_method": "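Differentiated THP-1 macrophages loaded with [3H]-cholesterol for 24 h in the presence of compound, or pioglitazone 10 μM as positive control. Medium then replaced with serum-free RPMI containing compound, with or without acceptor (10 μg/mL apo A1 or 1% human plasma from fasted volunteers), for 6 h. Efflux % = extracellular/total cpm with acceptor minus without acceptor, ×100, by scintillation counting. Three independent experiments.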"}, "THP-1 [11]": {"test_system": "THP-1", "test": "Effect on GOLGA5 protein expression in human THP1 cells at 10 uM after 24 hrs by proteome analysis relative to control", "type": "functional", "summary_of_the_method": "as §1"}, "THP-1 [12]": {"test_system": "THP-1", "test": "Effect on COMMD1 protein expression in human THP1 cells at 10 uM after 24 hrs by proteome analysis relative to control", "type": "functional", "summary_of_the_method": "as §1"}, "THP-1 [13]": {"test_system": "THP-1", "test": "Effect on DYNLL2 protein expression in human THP1 cells at 10 uM after 24 hrs by proteome analysis relative to control", "type": "functional", "summary_of_the_method": "as §1"}, "THP-1 [14]": {"test_system": "THP-1", "test": "Effect on MGA protein expression in human THP1 cells at 10 uM after 24 hrs by proteome analysis relative to control", "type": "functional", "summary_of_the_method": "as §1"}, "THP-1 [15]": {"test_system": "THP-1", "test": "Effect on SDE2 protein expression in human THP1 cells at 10 uM after 24 hrs by proteome analysis relative to control", "type": "functional", "summary_of_the_method": "as §1"}, "THP-1 [16]": {"test_system": "THP-1", "test": "Effect on NCSTN protein expression in human THP1 cells at 10 uM after 24 hrs by proteome analysis relative to control", "type": "functional", "summary_of_the_method": "as §1"}, "THP-1 [17]": {"test_system": "THP-1", "test": "Effect on MCM8 protein expression in human THP1 cells at 10 uM after 24 hrs by proteome analysis relative to control", "type": "functional", "summary_of_the_method": "as §1"}, "THP-1 [18]": {"test_system": "THP-1", "test": "Effect on CD44 protein expression in human THP1 cells at 10 uM after 24 hrs by proteome analysis relative to control", "type": "functional", "summary_of_the_method": "as §1"}, "THP-1 [19]": {"test_system": "THP-1", "test": "Effect on CDK12 protein expression in human THP1 cells at 10 uM after 24 hrs by proteome analysis relative to control", "type": "functional", "summary_of_the_method": "as §1"}, "THP-1 [20]": {"test_system": "THP-1", "test": "Effect on NBEA protein expression in human THP1 cells at 10 uM after 24 hrs by proteome analysis relative to control", "type": "functional", "summary_of_the_method": "as §1"}, "THP-1 [21]": {"test_system": "THP-1", "test": "Effect on TUBA1A protein expression in human THP1 cells at 10 uM after 24 hrs by proteome analysis relative to control", "type": "functional", "summary_of_the_method": "as §1"}, "THP-1 [22]": {"test_system": "THP-1", "test": "Effect on OR1M1 protein expression in human THP1 cells at 10 uM after 24 hrs by proteome analysis relative to control", "type": "functional", "summary_of_the_method": "as §1"}, "THP-1 [23]": {"test_system": "THP-1", "test": "Effect on CYP1B1 protein expression in human THP1 cells at 10 uM after 24 hrs by proteome analysis relative to control", "type": "functional", "summary_of_the_method": "as §1"}, "THP-1 [24]": {"test_system": "THP-1", "test": "Effect on TUSC2 protein expression in human THP1 cells at 10 uM after 24 hrs by proteome analysis relative to control", "type": "functional", "summary_of_the_method": "as §1"}, "[25]": {"test": "Upregulation of ABCA1 protein expression in human THP1 cells at 10 uM after 24 hrs by Western blot method", "type": "functional, cell-based", "conditions": "THP-1", "summary_of_the_method": "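THP-1 macrophages treated for 24 h with 10 μM compound, 10 μM pioglitazone or DMSO, then lysed in NP40 buffer (150 mM NaCl, 50 mM HEPES pH 7.4, 1% NP40) with protease and phosphatase inhibitors. 20 μg protein separated by SDS-PAGE and immunoblotted for ABCA1 with β-actin, ECL detection. Densitometry from four independent experiments.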"}},
  "note": "Activity calls are given as the source filed them. The calls are words filed in the database; no cut-off is given here.",
  "data": [
    {"smiles": "C/C=C(/C)C(=O)OC[C@H]1[C@@H](Cc2ccc(OC)c(OC)c2)CO[C@@H]1c1ccc(OC)c(OC)c1", "values": [
      {"measurement": "fold change (FC)", "setting": "THP-1 [1]", "value": 1.6},
      {"measurement": "fold change (FC)", "setting": "[2]", "value": 3.8},
      {"measurement": "fold change (FC)", "setting": "THP-1 [3]", "value": 0.4},
      {"measurement": "fold change (FC)", "setting": "THP-1 [4]", "value": 0.6},
      {"measurement": "fold change (FC)", "setting": "THP-1 [5]", "value": 0.6},
      {"measurement": "fold change (FC)", "setting": "THP-1 [6]", "value": 2.3},
      {"measurement": "fold change (FC)", "setting": "THP-1 [7]", "value": 1.1},
      {"measurement": "fold change (FC)", "setting": "THP-1 [8]", "value": 0.6},
      {"measurement": "Activity", "setting": "[9]", "value": "Active"},
      {"measurement": "Activity", "setting": "THP-1 [10]", "value": "Active"},
      {"measurement": "fold change (FC)", "setting": "THP-1 [11]", "value": 2.3},
      {"measurement": "fold change (FC)", "setting": "THP-1 [12]", "value": 1.5},
      {"measurement": "fold change (FC)", "setting": "THP-1 [13]", "value": 1.7},
      {"measurement": "fold change (FC)", "setting": "THP-1 [14]", "value": 1.7},
      {"measurement": "fold change (FC)", "setting": "THP-1 [15]", "value": 0.6},
      {"measurement": "fold change (FC)", "setting": "THP-1 [16]", "value": 1.7},
      {"measurement": "fold change (FC)", "setting": "THP-1 [17]", "value": 0.5},
      {"measurement": "fold change (FC)", "setting": "THP-1 [18]", "value": 1.8},
      {"measurement": "fold change (FC)", "setting": "THP-1 [19]", "value": 1.5},
      {"measurement": "fold change (FC)", "setting": "THP-1 [20]", "value": 1.6},
      {"measurement": "fold change (FC)", "setting": "THP-1 [21]", "value": 1.5},
      {"measurement": "fold change (FC)", "setting": "THP-1 [22]", "value": 2},
      {"measurement": "fold change (FC)", "setting": "THP-1 [23]", "value": 1.6},
      {"measurement": "fold change (FC)", "setting": "THP-1 [24]", "value": 1.5},
      {"measurement": "Activity", "setting": "[25]", "value": "Active"}
    ]}
  ]
}
